This is an account of results in ChEMBL document CHEMBL1123896 (J Med Chem, 1987).

In general, IC50 refers to the midpoint of a concentration-inhibition curve. Higher therefore signals a need for much substance.

Data set [1] can be described thus: Apparent lipophilicity (log kw) at pH 7.5. The format is physicochemical. To be noted: buffer. A digest of the protocol: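 Measured at pH 7.5 by RP-HPLC. Capacity factors were extrapolated to 0% methanol, and the resulting log kw was taken as apparent lipophilicity. Values that could not be measured were estimated from derived fragmental values.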
Data set [2] deals with D(2) dopamine receptor (Rattus norvegicus) (UniProt P61169). Kind of data set: Eudisimic index was determined for the compound against Dopamine receptor D2. A digest of the protocol:
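Eudismic index is the log of the eutomer/distomer affinity ratio, calculated as pIC50(eutomer) − pIC50(distomer) for each enantiomer pair. The pIC50 values come from displacement of specific [3H]spiperone binding at the dopamine D2 receptor.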

The target of data set [3] is Sigma non-opioid intracellular receptor 1 (Rattus norvegicus) (UniProt Q9R0C9). Kind of data set: Eudisimic index was determined for the compound against sigma receptor. A digest of the protocol: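 Eudismic index is the log of the eutomer/distomer affinity ratio, calculated as pIC50(eutomer) − pIC50(distomer) for each enantiomer pair, using σ-receptor binding pIC50 values.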

Data set [4] is described as follows: Selectivity pIC50 (sigma)-pIC50(D2).
Data set [5] deals with D(2) dopamine receptor (Rattus norvegicus) (UniProt P61169).
A further data set deals with D(2) dopamine receptor (Rattus norvegicus, UniProt P61169). Kind of data set: Binding affinity for dopamine receptor D2 was evaluated by the ability to displace [3H]spiperone.
Data set [6] has as its target Sigma non-opioid intracellular receptor 1 (Rattus norvegicus, UniProt Q9R0C9). In words: Binding affinity against sigma receptor.

Sequence of Sigma non-opioid intracellular receptor 1 (Rattus norvegicus) (Q9R0C9 whole entry): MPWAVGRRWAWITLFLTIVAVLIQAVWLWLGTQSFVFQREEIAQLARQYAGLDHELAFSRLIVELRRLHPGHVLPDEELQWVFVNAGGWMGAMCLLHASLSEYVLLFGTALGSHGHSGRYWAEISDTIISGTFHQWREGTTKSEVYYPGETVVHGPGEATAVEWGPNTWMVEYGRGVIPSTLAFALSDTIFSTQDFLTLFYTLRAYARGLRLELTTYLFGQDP
Sequence of D(2) dopamine receptor (Rattus norvegicus) (P61169 whole entry): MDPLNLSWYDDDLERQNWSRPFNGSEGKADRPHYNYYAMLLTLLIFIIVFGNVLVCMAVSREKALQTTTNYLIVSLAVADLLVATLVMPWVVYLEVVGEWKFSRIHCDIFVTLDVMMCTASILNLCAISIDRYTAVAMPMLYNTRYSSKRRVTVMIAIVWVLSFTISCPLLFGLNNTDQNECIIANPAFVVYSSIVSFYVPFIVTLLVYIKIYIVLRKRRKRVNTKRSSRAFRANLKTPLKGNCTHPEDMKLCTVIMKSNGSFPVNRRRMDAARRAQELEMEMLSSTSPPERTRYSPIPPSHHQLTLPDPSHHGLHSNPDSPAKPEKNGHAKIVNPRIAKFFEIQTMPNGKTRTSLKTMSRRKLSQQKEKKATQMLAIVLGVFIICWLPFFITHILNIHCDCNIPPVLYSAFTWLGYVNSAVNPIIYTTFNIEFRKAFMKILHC
Sequence of Sigma non-opioid intracellular receptor 1 (Q9R0C9 whole entry): as the sequence (Q9R0C9 whole entry) above
Sequence of D(2) dopamine receptor (P61169 whole entry): as the sequence (P61169 whole entry) above

For `Oc1cccc([C@H]2CCCN(CCc3ccccc3)C2)c1`, the Log kw in data set [1] is on record as 2.27. The EI in data set [2] is 1.45; in data set [3], 0.3.
Regarding `Oc1cccc([C@H]2CCCNC2)c1`, in data set [1], the Log kw was 0.41. Moreover, the EI in data set [2] amounted to 0.6; in data set [3] it was 0.53. For the same compound, the Selectivity in data set [4] was -1.02.
For `CN1CCC[C@H](c2cccc(O)c2)C1`, the Log kw in data set [1] is listed as 0.96. Moreover, the values for the EI in data set [2] and in data set [3] were 0.32 and 0.71, respectively.
For the compound `CC(C)N1CCC[C@H](c2cccc(O)c2)C1`, in data set [1], the Log kw is 0.84. Further, the EI in data set [2] is 1.53; in data set [5], 0.07.
On to `CN1CCC[C@@H](c2cccc(O)c2)C1`, for which the Log kw in data set [1] was 0.94. For the same compound, the IC50 is 1.95 µM at D(2) dopamine receptor and 1.91 µM in data set [6]. The compound also came in with a Selectivity in data set [4] of 0.01.
For the compound `CCN1CCC[C@@H](c2cccc(O)c2)C1`, the Log kw in data set [1] amounted to 0.84.
Take `CCCCN1CCC[C@@H](c2cccc(O)c2)C1`: the Log kw in data set [1] came to 1.41. In data set [4], the Selectivity came out at 0.95.
Consider `CCCN1CCC[C@@H](c2cccc(O)c2)C1` [PRECLAMOL], for which the Log kw in data set [1] came out at 1.05.
For `CC(C)N1CCC[C@@H](c2cccc(O)c2)C1`, the Log kw in data set [1] was 0.84. The compound also displayed a Selectivity in data set [4] of 0.23.
For `Oc1cccc([C@@H]2CCCN(CCc3ccccc3)C2)c1`, in that order: 2.27 and 0.44.
As for `Oc1cccc([C@@H]2CCCNC2)c1`, the Log kw in data set [1] was found to be 0.41. This compound had a Selectivity in data set [4] of -0.95.
Turning to `CCCN1CCC[C@H](c2cccc(O)c2)C1`, the Log kw in data set [1] was found to be 1.05. Moreover, the figures for the EI in data set [2] and in data set [3] were 0.61 and 0.71, respectively.
As for `CCN1CCC[C@H](c2cccc(O)c2)C1`, in data set [1], the Log kw came out at 0.84.
Take `CCCCN1CCC[C@H](c2cccc(O)c2)C1`: the Log kw in data set [1] was 1.41. In addition, the figures for the EI in data set [2] and in data set [3] were 0.99 and 0.54, respectively.
